Where two headings read alike, the source gives them in different places.
Assays:
PETNR [1] = target: T1, PETNR (Enterobacter cloacae, UniProt P71278); experiment: Substrate screen of PETNR by spectrophotometric assays or GC analysis; type: biochemical, Enterobacter cloacae st. PB2
T1 sequence (P71278 1-365): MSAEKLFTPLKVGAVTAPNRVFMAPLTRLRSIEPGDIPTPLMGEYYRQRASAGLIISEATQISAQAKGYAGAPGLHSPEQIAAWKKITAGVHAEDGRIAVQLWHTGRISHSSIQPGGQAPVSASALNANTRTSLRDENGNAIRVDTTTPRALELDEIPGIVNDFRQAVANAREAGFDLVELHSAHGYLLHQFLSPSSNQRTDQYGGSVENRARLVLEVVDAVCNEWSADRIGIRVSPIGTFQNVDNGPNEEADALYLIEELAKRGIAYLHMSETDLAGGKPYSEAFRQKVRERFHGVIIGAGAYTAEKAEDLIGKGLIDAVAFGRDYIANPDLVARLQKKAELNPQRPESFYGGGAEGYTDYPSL

PETNR [2] = target: T1, PETNR; experiment: Steady-state kinetics of PETNR with α,β-unsaturated activated alkenes; type: biochemical, Enterobacter cloacae st. PB2; details: for Km / kcat: apparent, 5% ethanol
PETNR [3] = target: T1, PETNR; experiment: Time course of ketoisophorone reduction and product racemisation, PETNR 0.02 μM; type: biochemical, Enterobacter cloacae st. PB2
Method in brief: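 Racemisation time course of ketoisophorone reduction at pH 7.0 over 24 h; substrate added in DMF (2% final). Controls at 8 h either removed enzyme by 10 kDa spin filtration (5000 rpm, 5 min) or added the PETNR inhibitor 1,4,5,6-tetrahydroNADPH (1.2 mg), then incubated to 24 h total. Conversion by GC (DB-Wax); ee by GC (Chirasil-DEX-CB).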

PETNR [4] = target: T1, PETNR; experiment: Enzyme concentration dependence of the reduction of ketoisophorone by PETNR; type: biochemical, Enterobacter cloacae st. PB2; details: 2 h, pH 7.0, 3a 5 mM, NADPH 6 mM
Method in brief: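 Ketoisophorone (5 mM) and NADPH (6 mM) with varied PETNR in 50 mM phosphate pH 7.0, shaken at 130 rpm at 30 °C for 2 h. Extraction was into ethyl acetate containing internal standard. Conversion was by GC (DB-Wax) and ee by GC on a Chirasil-DEX-CB column.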

PETNR [5] = target: T1, PETNR; experiment: Aerobic versus anaerobic steady-state reaction rate of PETNR; type: biochemical, Enterobacter cloacae st. PB2; details: aerobic compared to anaerobic assays
Method in brief: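 NADPH oxidation was followed at 340 nm (365 nm for substrates absorbing at 340 nm) for 2 min at 25 °C. Anaerobic runs used a glove box (<5 ppm O2) with deoxygenated enzyme; aerobic runs were done outside it.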

PETNR [6] = target: T1, PETNR; experiment: Time effect on optical purity of levodione at PETNR 2 μM; type: biochemical, Enterobacter cloacae st. PB2; details: Supporting Information Table S1
PETNR [7] = target: T1, PETNR; details: cited from earlier work
[8] = anaerobic, pH 7.0, 25 °C, NADPH 100 μM

Question: Which “activity of PETNR towards the substrate (in words)” value (PETNR [1]) does the source give for `O=C(O)C1=CCCCC1` [1-cyclohexene-1-carboxylic acids, 1-cyclohexene-1-carboxylic acid] here?
Answer: The value was “did not reduce”.

Question: Which Ki (PETNR [2]) does the source give for `CC1=CC(=O)NC1=O` [2a, 2-Methylmaleimide] here?
Answer: The Ki was 3.2 ± 0.7 mM.

Question: With `BrC1C=CCCC1` (stereo not drawn) [3-bromocyclohexene] as the molecule, how does the “activity of PETNR towards the substrate (in words)” value (PETNR [1]) read?
Answer: The value was “no activity”.

Question: With `O=C1C=C(c2ccccc2)CCC1` [3-phenylcyclohexene-1-one] as the molecule, how does the “activity of PETNR towards the substrate (in words)” value (PETNR [1]) read?
Answer: The value was “inactive”.

Question: With `O=C(O)/C=C(\C(=O)O)c1ccccc1` [3-phenylmaleic acid] as the molecule, how does the “activity of PETNR towards the substrate (in words)” value (PETNR [1]) read?
Answer: The value was “did not reduce”.

Question: Which “Conv. [%]” value (PETNR [3]; 0.5 h, PETNR 0.02 μM, pH 7.0) does the source give for `CC1=CC(=O)CC(C)(C)C1=O` [3a, ketoisophorone] here?
Answer: Its value is 14%.

Question: And the “Conv. [%]” value (PETNR [3]; 1 h, PETNR 0.02 μM, pH 7.0)?
Answer: The value was 27%.

Question: And the “Conv. [%]” value (PETNR [3]; 1.5 h, PETNR 0.02 μM, pH 7.0)?
Answer: Its value is 37%.

Question: And the “Conv. [%]” value (PETNR [3]; 3 h, PETNR 0.02 μM, pH 7.0)?
Answer: Its value is 53%.

Question: What about the “Conv. [%]” value (PETNR [3]; 4 h, PETNR 0.02 μM, pH 7.0) of the same molecule?
Answer: Its value is 69%.

Question: And the “Conv. [%]” value (PETNR [3]; 6 h, PETNR 0.02 μM, pH 7.0)?
Answer: Its value is 85%.

Question: What about the “Conv. [%]” value (PETNR [3]; 8 h, PETNR 0.02 μM, pH 7.0) of the same molecule?
Answer: Its value is 94%.

Question: And the “Conv. [%]” value (PETNR [3]; 12 h, PETNR 0.02 μM, pH 7.0)?
Answer: Its value is 98%.

Question: What about the “Conv. [%]” value (PETNR [3]; 22 h, PETNR 0.02 μM, pH 7.0) of the same molecule?
Answer: Its value is >99%.

Question: What about the “Conv. [%]” value (PETNR [3]; 24 h, PETNR 0.02 μM, pH 7.0) of the same molecule?
Answer: Its value is >99%.

Question: And the “Conv. [%]” value (PETNR [3]; 24 h, PETNR inhibitor NADPH4 (1.2 mg) added after 8 h)?
Answer: The value was 99%.

Question: What about the “Conv. [%]” value (PETNR [3]; 24 h, filtered (10 K filter) after 8 h to remove all enzyme content) of the same molecule?
Answer: The value was 99%.

Question: And the “Conv. [%]” value (PETNR [4]; enzyme 0.002 μM)?
Answer: Its value is 2%.

Question: And the “Conv. [%]” value (PETNR [4]; enzyme 0.02 μM)?
Answer: The value was 37%.

Question: What about the “Conv. [%]” value (PETNR [4]; enzyme 0.2 μM) of the same molecule?
Answer: The value was >99%.

Question: And the “Conv. [%]” value (PETNR [4]; enzyme 2 μM)?
Answer: The value was >99%.

Question: And the Km (PETNR [2]; [8])?
Answer: Its Km is 13.7 ± 0.5 µM.

Question: What about the kcat (PETNR [2]; [8]) of the same molecule?
Answer: Its kcat is 5.52 ± 0.10 s⁻¹.

Question: For `O=C1C=CCCC1` [4a, 2-cyclohexenone], which “reduction in the overall steady-state reaction rate” value (PETNR [5]) is on record?
Answer: Its value is 18%.

Question: What about the Ki (PETNR [2]) of the same molecule?
Answer: The Ki was 23.3 ± 1.7 mM.

Question: Which results are given for `CCC=C(C)C=O` [10a, 2-methylpentenal]?
Answer: reduction in the overall steady-state reaction rate (PETNR [5]): 48%; Km (PETNR [2]; [8]): 102 ± 10.5 µM; kcat (PETNR [2]; [8]): 6.23 ± 0.33 s⁻¹; Ki (PETNR [2]; substrate inhibition, anaerobic, pH 7.0, 25 °C, NADPH 100 μM): 1.93 ± 0.46 mM

Question: For `CC1=CC(=O)CCC1` [15a, 3-methylcyclohexenone], which “activity of PETNR towards the substrate (in words)” value (PETNR [1]) is on record?
Answer: The value was “significant reduction in enzyme activity”.

Question: For `CC1=CC(=O)CC1` [16a, 3-methylcyclopentenone], which “activity of PETNR towards the substrate (in words)” value (PETNR [1]) is on record?
Answer: The value was “significant reduction in enzyme activity”.

Question: For `C[C@@H]1CC(=O)CC(C)(C)C1=O` [(R)-3b, (R)-Levodione], which rate of racemisation (PETNR [6]) is on record?
Answer: Its rate of racemisation is 3 % ee/h.

Question: What about the “decline in enantiopurity with time (rate of racemisation)” value (PETNR [3]; PETNR 0.02 μM, pH 7.0, 30 °C, aqueous, non-enzymatic) of the same molecule?
Answer: The value was “approximately 3 % ee/h”.

Question: For `NC(=O)C1=CN([C@@H]2O[C@H](COP(=O)(O)OP(=O)(O)OC[C@H]3O[C@@H](n4cnc5c(N)ncnc54)[C@H](OP(=O)(O)O)[C@@H]3O)[C@@H](O)[C@H]2O)CCC1` [NADPH4, 1,4,5,6-tetrahydroNADPH], which “inhibition of PETNR activity (in words)” value (PETNR [7]) is on record?
Answer: The value was “excellent inhibitor”.

Question: For `C/C=C/C#N` [crotonitrile], which “activity of PETNR towards the substrate (in words)” value (PETNR [1]) is on record?
Answer: The value was “no activity”.

Question: Which “activity of PETNR towards the substrate (in words)” value (PETNR [1]) does the source give for `N#CC1=CCCCC1` [cyclohexene-1-carbonitrile] here?
Answer: Its value is “no activity”.

Question: With `COC(=O)C1=CCCCC1` [methyl cyclohexenecarboxylate, methyl 1-cyclohexene-1-carboxylate] as the molecule, how does the “activity of PETNR towards the substrate (in words)” value (PETNR [1]) read?
Answer: The value was “did not reduce”.

Question: For `COC(=O)/C=C/c1ccccc1` [methyl trans-cinnamate], which “activity of PETNR towards the substrate (in words)” value (PETNR [1]) is on record?
Answer: Its value is “did not reduce”.

Question: With `O=C(O)/C=C/c1ccccc1` [trans-cinnamic acid] as the molecule, how does the “activity of PETNR towards the substrate (in words)” value (PETNR [1]) read?
Answer: Its value is “did not reduce”.

Question: Which “activity of PETNR towards the substrate (in words)” value (PETNR [1]) does the source give for `NC(=O)/C=C/c1ccccc1` [trans-cinnamide] here?
Answer: Its value is “did not reduce”.

Question: With `N#C/C=C/c1ccccc1` [trans-cinnamonitrile] as the molecule, how does the “activity of PETNR towards the substrate (in words)” value (PETNR [1]) read?
Answer: The value was “no activity”.

Question: With `BrC=Cc1ccccc1` [β-bromostyrene] as the molecule, how does the “activity of PETNR towards the substrate (in words)” value (PETNR [1]) read?
Answer: Its value is “no activity”.

From paper PMC2854813 (Advanced synthesis & catalysis, 2009)
